As a reminder, the mortality is the share of the test organisms that died.

One experiment deals with Tetranychus cinnabarinus. Nature of the experiment: Acaricidal activity against eggs of Tetranychus cinnabarinus (carmine spider mite) in sieva bean leaves assessed as mortality at 2.5 mg/kg at 25 +/-1 degC treated for 3 secs measured after 4 days. The note with it: 96 h. The class given is functional.
`CCN(CC)C(=O)C(=O)OC1=C(c2c(C)cc(C)cc2C)C(=O)OC12CCCC2`: the mortality at 2.5 mg/kg was found to be 100%.

For the compound `Cc1cc(C)c(C2=C(OC(=O)C(=O)N3CCCC3)C3(CCCC3)OC2=O)c(C)c1`, the mortality at 2.5 mg/kg stood at 30%.

Regarding `Cc1cc(C)c(C2=C(OC(=O)C(=O)N(C)c3ccccc3)C3(CCCC3)OC2=O)c(C)c1`, the mortality at 2.5 mg/kg is 100%.

In the next experiment the test system is Mythimna separata. Briefly: Stomach toxicity against fourth-instar larval stage of Mythimna separata (Oriental armyworm) in compound-pretreated corn leaves assessed as mortality at 50 mg/kg at 25 +/-1 degC after 4 days. The format is functional.
Settings: not given
A digest of the protocol: (§1)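 Foliar application to oriental armyworm. Single corn leaves were laid on moistened filter paper in Petri dishes. Bioassays were run at 25 ± 1 °C.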
Take `CCN(CC)C(=O)C(=O)OC1=C(c2c(C)cc(C)cc2C)C(=O)OC12CCCC2`: the mortality at 50 mg/kg was found to be 40%.

Another experiment concerns Ostrinia nubilalis. Briefly: Stomach toxicity against third-instar larval stage of Ostrinia nubilalis (European corn borer) in corn leaves assessed as mortality at 600 mg/kg at 25 +/-1 degC treated for 3-5 secs before larval infestation after 4 days by leaf-dip method. The class given is functional. Conditions: 96 h. A digest of the protocol: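 Corn leaf disks (about 5 cm) were dipped for 3–5 s and air-dried. Each disk was placed in a 7 cm glass vessel with 10 third-instar corn borer larvae. Percentage mortality was scored 4 days after treatment. Controls were acetone-treated leaves. Run at 25 ± 1 °C.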
Turning to `CCN(CC)C(=O)C(=O)OC1=C(c2c(C)cc(C)cc2C)C(=O)OC12CCCC2`, the mortality at 600 mg/kg worked out at 30%.

For the compound `Cc1cc(C)c(C2=C(OC(=O)C(=O)N3CCCC3)C3(CCCC3)OC2=O)c(C)c1`, the mortality at 600 mg/kg amounted to 30%.

In the case of `Cc1cc(C)c(C2=C(OC(=O)C(=O)N(C)c3ccccc3)C3(CCCC3)OC2=O)c(C)c1`, the mortality at 600 mg/kg came to 30%.

A further experiment has as its system Tetranychus cinnabarinus. Nature of the experiment: Acaricidal activity against eggs of Tetranychus cinnabarinus (carmine spider mite) in sieva bean leaves assessed as mortality at 0.5 mg/kg at 25 +/-1 degC treated for 3 secs measured after 4 days. Conditions: 96 h. The format is functional.
For the compound `CCN(CC)C(=O)C(=O)OC1=C(c2c(C)cc(C)cc2C)C(=O)OC12CCCC2`, the mortality at 0.5 mg/kg turned out to be 0%.

Take `Cc1cc(C)c(C2=C(OC(=O)C(=O)N(C)c3ccccc3)C3(CCCC3)OC2=O)c(C)c1`: the mortality at 0.5 mg/kg is 100%.

Another experiment deals with Mythimna separata. Nature of the experiment: Stomach toxicity against fourth-instar larval stage of Mythimna separata (Oriental armyworm) in compound-pretreated corn leaves assessed as mortality at 600 mg/kg at 25 +/-1 degC after 4 days.
Settings: not given
The format is functional. A digest of the protocol: as §1
For the compound `Cc1cc(C)c(C2=C(OC(=O)C(=O)N3CCCC3)C3(CCCC3)OC2=O)c(C)c1`, the mortality at 600 mg/kg stood at 40%.

`Cc1cc(C)c(C2=C(OC(=O)C(=O)N(C)c3ccccc3)C3(CCCC3)OC2=O)c(C)c1`: the mortality at 600 mg/kg turned out to be 80%.

For a further experiment, the system named is Tetranychus cinnabarinus. Briefly: Acaricidal activity against eggs of Tetranychus cinnabarinus (carmine spider mite) in sieva bean leaves assessed as mortality at 0.25 mg/kg at 25 +/-1 degC treated for 3 secs measured after 4 days. The format is functional. Conditions: 96 h.
On to `Cc1cc(C)c(C2=C(OC(=O)C(=O)N(C)c3ccccc3)C3(CCCC3)OC2=O)c(C)c1`, for which the mortality at 0.25 mg/kg was 50%.

In the next experiment the test system is Tetranychus cinnabarinus. Nature of the experiment: Acaricidal activity against eggs of Tetranychus cinnabarinus (carmine spider mite) in sieva bean leaves assessed as mortality at 5 mg/kg at 25 +/-1 degC treated for 3 secs measured after 4 days. The class given is functional. The note with it: 96 h.
For the compound `CCN(CC)C(=O)C(=O)OC1=C(c2c(C)cc(C)cc2C)C(=O)OC12CCCC2`, the mortality at 5 mg/kg stood at 100%.

With `Cc1cc(C)c(C2=C(OC(=O)C(=O)N3CCCC3)C3(CCCC3)OC2=O)c(C)c1`, the mortality at 5 mg/kg was determined as 70%.

With `Cc1cc(C)c(C2=C(OC(=O)C(=O)N(C)c3ccccc3)C3(CCCC3)OC2=O)c(C)c1`, the mortality at 5 mg/kg stood at 100%.

Another experiment concerns Tetranychus cinnabarinus. Nature of the experiment: Acaricidal activity against larvae of Tetranychus cinnabarinus (carmine spider mite) in sieva bean leaves assessed as mortality at 1 mg/kg at 25 +/-1 degC treated for 3 secs measured after 4 days. The format is functional. Conditions: 96 h.
Take `CCN(CC)C(=O)C(=O)OC1=C(c2c(C)cc(C)cc2C)C(=O)OC12CCCC2`: the mortality at 1 mg/kg amounted to 70%.

On to `Cc1cc(C)c(C2=C(OC(=O)C(=O)N(C)c3ccccc3)C3(CCCC3)OC2=O)c(C)c1`, for which the mortality at 1 mg/kg is 0%.

A further experiment deals with Helicoverpa armigera. Briefly: Stomach toxicity against third-instar larval stage of Helicoverpa armigerain compound-pretreated corn leaves assessed as mortality at 600 mg/kg at 25 +/-1 degC after 4 days by leaf-dip method. The class given is functional.
Settings: not given
In outline: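 Leaf-dip assay on cotton bollworm. Corn leaves were dipped in test solution and air-dried. The treated pieces were placed individually into 24-hole boxes. Run at 25 ± 1 °C.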
Regarding `CCN(CC)C(=O)C(=O)OC1=C(c2c(C)cc(C)cc2C)C(=O)OC12CCCC2`, the mortality at 600 mg/kg turned out to be 20%.

Regarding `Cc1cc(C)c(C2=C(OC(=O)C(=O)N3CCCC3)C3(CCCC3)OC2=O)c(C)c1`, the mortality at 600 mg/kg is 30%.

For `Cc1cc(C)c(C2=C(OC(=O)C(=O)N(C)c3ccccc3)C3(CCCC3)OC2=O)c(C)c1`, the mortality at 600 mg/kg was 50%.

A further experiment concerns Mythimna separata. Briefly: Stomach toxicity against fourth-instar larval stage of Mythimna separata (Oriental armyworm) in compound-pretreated corn leaves assessed as mortality at 100 mg/kg at 25 +/-1 degC after 4 days. The class given is functional.
Settings: not given
In outline: as §1
As for `CCN(CC)C(=O)C(=O)OC1=C(c2c(C)cc(C)cc2C)C(=O)OC12CCCC2`, the mortality at 100 mg/kg was determined as 100%.

The next experiment deals with Tetranychus cinnabarinus. Briefly: Acaricidal activity against larvae of Tetranychus cinnabarinus (carmine spider mite) in sieva bean leaves assessed as mortality at 10 mg/kg at 25 +/-1 degC treated for 3 secs measured after 4 days. The class given is functional. The note with it: 96 h.
In the case of `CCN(CC)C(=O)C(=O)OC1=C(c2c(C)cc(C)cc2C)C(=O)OC12CCCC2`, the mortality at 10 mg/kg was 100%.

For the compound `Cc1cc(C)c(C2=C(OC(=O)C(=O)N3CCCC3)C3(CCCC3)OC2=O)c(C)c1`, the mortality at 10 mg/kg was 40%.

For the compound `Cc1cc(C)c(C2=C(OC(=O)C(=O)N(C)c3ccccc3)C3(CCCC3)OC2=O)c(C)c1`, the mortality at 10 mg/kg turned out to be 80%.

The next experiment concerns Plutella xylostella. Nature of the experiment: Stomach toxicity against third-instar larval stage of Plutella xylostella (diamondback moth) in cabbage leaves assessed as mortality at 200 mg/kg at 25 +/-1 degC treated for 3 secs before larval infestation after 4 days by leaf-dip method. The format is functional. Conditions: 96 h. In outline: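 Cabbage leaf disks (6 cm × 2 cm) were dipped in test solution for 3 s and air-dried. Each disk was placed in a glass tube and given seven third-instar diamondback moth larvae. Percentage mortality was scored after 4 days. Controls were water and dimethylformamide. Each treatment was done three times at 25 ± 1 °C.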
As for `CCN(CC)C(=O)C(=O)OC1=C(c2c(C)cc(C)cc2C)C(=O)OC12CCCC2`, the mortality at 200 mg/kg worked out at 85%.

On to `Cc1cc(C)c(C2=C(OC(=O)C(=O)N(C)c3ccccc3)C3(CCCC3)OC2=O)c(C)c1`, for which the mortality at 200 mg/kg was 70%.

The subject of another experiment is Tetranychus cinnabarinus. Briefly: Acaricidal activity against eggs of Tetranychus cinnabarinus (carmine spider mite) in sieva bean leaves assessed as mortality at 1 mg/kg at 25 +/-1 degC treated for 3 secs measured after 4 days. The class given is functional. Conditions: 96 h.
Consider `CCN(CC)C(=O)C(=O)OC1=C(c2c(C)cc(C)cc2C)C(=O)OC12CCCC2`, for which the mortality at 1 mg/kg amounted to 60%.

With `Cc1cc(C)c(C2=C(OC(=O)C(=O)N(C)c3ccccc3)C3(CCCC3)OC2=O)c(C)c1`, the mortality at 1 mg/kg stood at 100%.

The test system of another experiment is Tetranychus cinnabarinus. Nature of the experiment: Acaricidal activity against larvae of Tetranychus cinnabarinus (carmine spider mite) in sieva bean leaves assessed as mortality at 5 mg/kg at 25 +/-1 degC treated for 3 secs measured after 4 days. The class given is functional. Conditions: 96 h.
Regarding `CCN(CC)C(=O)C(=O)OC1=C(c2c(C)cc(C)cc2C)C(=O)OC12CCCC2`, the mortality at 5 mg/kg amounted to 100%.

Take `Cc1cc(C)c(C2=C(OC(=O)C(=O)N3CCCC3)C3(CCCC3)OC2=O)c(C)c1`: the mortality at 5 mg/kg amounted to 0%.

As for `Cc1cc(C)c(C2=C(OC(=O)C(=O)N(C)c3ccccc3)C3(CCCC3)OC2=O)c(C)c1`, the mortality at 5 mg/kg was determined as 70%.

The subject of the next experiment is Tetranychus cinnabarinus. Briefly: Acaricidal activity against larvae of Tetranychus cinnabarinus (carmine spider mite) in sieva bean leaves assessed as mortality at 2.5 mg/kg at 25 +/-1 degC treated for 3 secs measured after 4 days. The format is functional. The note with it: 96 h.
Turning to `CCN(CC)C(=O)C(=O)OC1=C(c2c(C)cc(C)cc2C)C(=O)OC12CCCC2`, the mortality at 2.5 mg/kg was 90%.

As to `Cc1cc(C)c(C2=C(OC(=O)C(=O)N(C)c3ccccc3)C3(CCCC3)OC2=O)c(C)c1`, the mortality at 2.5 mg/kg is 40%.
